What was measured:
[1] = tested on: Mdc1; assay: Peptide pull-down from HeLa nuclear extract; assay type: binding, human; conditions: peptide coupled to magnetic beads, SDS-PAGE, western blot
[2] = tested on: RAD50; assay: Peptide pull-down from HeLa nuclear extract; assay type: binding, human; conditions: peptide coupled to magnetic beads; band at ∼150 kDa
[3] = tested on: MRE11; assay: Peptide pull-down from HeLa nuclear extract; assay type: binding, human; conditions: peptide coupled to magnetic beads; band at ∼80 kDa
[4] = tested on: Mdc1 FHA domain (M-1 GST-fragment); assay: Phosphopeptide pull-down with GST fragment M-1; assay type: binding, human; conditions: bacterially expressed GST-fusion
[5] = tested on: Mdc1 BRCT domains (M-8 GST-fragment); assay: Phosphopeptide pull-down with GST fragment M-8; assay type: binding, human; conditions: bacterially expressed GST-fusion
[6] = tested on: Myc-tagged Mdc1 (1–800); assay: Co-immunoprecipitation of Flag- and Myc-tagged Mdc1; assay type: cell-based, human; conditions: transiently transfected 293T cells, anti-Flag IP, anti-Myc immunoblot
Procedure, shortened: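 Human Mdc1 residues 1–800, C-terminally tagged with HA/FLAG or Myc, in a pcDNA3.1(+) vector. HEK 293T cells grown in D-MEM with 10% FCS and streptomycin/penicillin (100 U/ml). Transfected with FuGene 6 or calcium phosphate. Immunoprecipitation on anti-FLAG M2 affinity gel; Myc-tagged partner detected by immunoblot with rabbit polyclonal c-Myc antibody.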

[7] = tested on: endogenous Mdc1; assay: Co-immunoprecipitation of Flag-tagged Mdc1; assay type: cell-based, human; conditions: 293T cells, with or without IR (10 Gy)
Procedure, shortened: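 HEK 293T cells in D-MEM with 10% FCS and streptomycin/penicillin were transfected (FuGene 6 or calcium phosphate) with FLAG-tagged human Mdc1 residues 1–800 in pcDNA3.1(+). IR was given in an X-ray cabinet at 5–10 Gy/min. Complexes were captured on anti-FLAG M2 affinity gel and probed for endogenous Mdc1.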

binding of FHA domain GST-fusion [4]	binding of C-terminal BRCT-repeat region GST-fusion [5]	Molecule	Mdc1 pulled down from HeLa nuclear extract [1]	Mdc1 pulled down from HeLa nuclear extract ([1]; listed as phosphopeptide)	RAD50 pulled down from HeLa nuclear extract [2]	MRE11 pulled down from HeLa nuclear extract [3]	interaction of Flag-tagged with Myc-tagged Mdc1 (1–800) [6]	co-immunoprecipitation with endogenous Mdc1 [7]
bound tightly and specifically	no significant interaction detectable	MED[pT]QAIDWDAE[KBtn] [pThr-4 phosphopeptide]	efficiently pulled down	pulled down by the phosphopeptide only	pulled down by the phosphopeptide only	pulled down by the phosphopeptide only		
		Mdc1 (1–800): tagged N-terminal Mdc1 fragment lacking the BRCT domains (protein, left off: HA/FLAG on one copy and Myc on the other, C-terminal, kept) MEDTQAIDWDVEEEEETEQSSESLRCNVEPVGRLHIFSGAHGPEKDFPLHLGKNVVGRMPDCSVALPFPSISKQHAEIEILAWDKAPILRDCGSLNGTQILRPPKVLSPGVSHRLRDQELILFADLLCQYHRLDVSLPFVSRGPLTVEETPRVQGETQPQRLLLAEDSEEEVDFLSERRMVKKSRTTSSSVIVPESDEEGHSPVLGGLGPPFAFNLNSDTDVEEGQQPATEEASSAARRGATVEAKQSEAEVVTEIQLEKDQPLVKERDNDTKVKRGAGNGVVPAGVILERSQPPGEDSDTDVDDDSRPPGRPAEVHLERAQPFGFIDSDTDAEEERIPATPVVIPMKKRKIFHGVGTRGPGAPGLAHLQESQAGSDTDVEEGKAPQAVPLEKSQASMVINSDTDDEEEVSAALTLAHLKESQPAIWNRDAEEDMPQRVVLLQRSQTTTERDSDTDVEEEELPVENREAVLKDHTKIRALVRAHSEKDQPPFGDSDDSVEADKSSPGIHLERSQASTTVDINTQVEKEVPPGSAIIHIKKHQVSVEGTNQTDVKAVGGPAKLLVVSLEEAWPLHGDCETDAEEGTSLTASVVADVRKSQLPAEGDAGAEWAAAVLKQERAHEVGAQGGPPVAQVEQDLPISRENLTDLVVDTDTLGESTQPQREGAQVPTGREREQHVGGTKDSEDNYGDSEDLDLQATQCFLENQGLEAVQSMEDEPTQAFMLTPPQELGPSHCSFQTTGTLDEPWEVLATQPFCLRESEDSETQPFDTHLEAYGPCLSPPRAIPGDQHPESPVHTEPM					efficiently interacted	exclusively in extracts prepared from IR-treated cells

From publication PMC3351161 (Nucleic Acids Research, 2012)
